Experimental findings from the array DNA melting data of Ke et al. (doi:10.1101/2024.01.08.574731) are described below.

A short description of data set [1]: folding enthalpy; higher = less favourable; fluorescence melt of hairpins on a sequencing array, two-state fit. Particulars: sodium 0.088 M. The method, boiled down: (§1)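 Folding enthalpy and melting temperature were estimated with bootstrapped two-state fits and combined across four replicates by inverse-variance weighting, with fitted temperatures raised by 9.35 °C to match UV melts. The data were Cy3 fluorescence of library hairpins, with annealed Cy3 and quencher oligos, on a sequenced MiSeq flow cell in 50 mM Na-HEPES pH 8.0, 25 mM NaCl, imaged in 2.5 °C steps up to 60 °C and normalised to pre-quench Cy3 and control constructs.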

Data set [2] in a line: melting temperature; fluorescence melt of hairpins on a sequencing array, two-state fit, raised by 9.35 °C to match UV melts. As to conditions: sodium 0.088 M. The method, boiled down:
as §1

Regarding GCGAATCGAAAGATACGC (((.(((....))).))), the folding enthalpy in data set [1] was -44.5 kcal/mol. In addition, the Tm in data set [2] was 55.5 °C.
The corresponding values for GCGAATCGAAAGATCGC (((.(((....)))))) are -31.2 kcal/mol and 57.3 °C.
The matching figures for GCGAATGCGAAAGCACGC (((..(((....)))))): -18.9 kcal/mol and 52.3 °C.
The matching figures for GCGAATGGAAACATCCGC (((.(((....))).))): -23.1 kcal/mol and 45.4 °C.
On to GCGAATGGAAACATTCAC (.(((((....))))).), for which, in data set [1], the folding enthalpy was -18.6 kcal/mol. Further, the Tm in data set [2] was found to be 38.1 °C.
The corresponding values for GCGAATTCTCGC ((((....)))) are -19.6 kcal/mol and 47.9 °C.
The matching figures for GCGAATTTCGC ((((...)))): -24.8 kcal/mol and 48.8 °C.
The matching figures for GCGACAAATCGC ((((....)))): -16.5 kcal/mol and 43.6 °C.
For GCGACAATTCGC ((((....)))), the folding enthalpy in data set [1] was -17.2 kcal/mol. Also, in data set [2], the Tm was 44.8 °C.
Consider GCGACACGAAAGTGACGC (((.(((....))).))), for which, in data set [1], the folding enthalpy is -38.7 kcal/mol. For the same sequence, the Tm in data set [2] was 68.5 °C.
The matching figures for GCGACAGATCGC ((((....)))): -20.7 kcal/mol and 47.9 °C.
The matching figures for GCGACAGGAAACCATCGC ((((..(....)..)))): -17 kcal/mol and 35.8 °C.
Consider GCGACAGGAAACTGTCAC (.(((((....))))).), for which the folding enthalpy in data set [1] is -16.6 kcal/mol. The Tm in data set [2] came to 43.8 °C.
In the case of GCGACATATCGC ((((....)))), in data set [1], the folding enthalpy is -23.4 kcal/mol. Moreover, the Tm in data set [2] turned out to be 49.9 °C.
The corresponding values for GCGACCATCGC ((((...)))) are -17.6 kcal/mol and 46.4 °C.
The corresponding values for GCGACCATTCGC ((((....)))) are -24.4 kcal/mol and 47.4 °C.
The corresponding values for GCGACCCGTCGC ((((....)))) are -40.1 kcal/mol and 60.7 °C.
Take GCGACCCTTCGC ((((....)))): the folding enthalpy in data set [1] was -26.3 kcal/mol. Also, the Tm in data set [2] stood at 51.1 °C.
As for GCGACCGAAAGGTGCCGC ((((((....)))..))), in data set [1], the folding enthalpy is -15.6 kcal/mol. Also, in data set [2], the Tm turned out to be 50.4 °C.
The matching figures for GCGACCGAAAGGTTTCGC ((((((....)))..))): -24.1 kcal/mol and 49 °C.
The matching figures for GCGACCGGTCGC ((((....)))): -55.6 kcal/mol and 62 °C.
The corresponding values for GCGACCTGTCGC ((((....)))) are -26.5 kcal/mol and 68.3 °C.
Regarding GCGACCTTCGC ((((...)))), the folding enthalpy in data set [1] was -25.4 kcal/mol. Besides, the Tm in data set [2] was determined as 48.2 °C.
For GCGACGAATCGC ((((....)))), in data set [1], the folding enthalpy was -13.1 kcal/mol. In addition, the Tm in data set [2] stood at 49.6 °C.
The matching figures for GCGACGCGAAAGCATGGC ((.(.((....)).).)): -9.76 kcal/mol and 40.4 °C.
On to GCGACGCGAAAGCCTAGC ((.(.((....)).).)), for which, in data set [1], the folding enthalpy was -18.9 kcal/mol. Further, in data set [2], the Tm turned out to be 43.5 °C.
The matching figures for GCGACGCGAAAGCGCAGC ((..(((....)))..)): -15.5 kcal/mol and 58.9 °C.
The matching figures for GCGACGCGAAAGCTTCGC ((((.((....)).)))): -45.6 kcal/mol and 65.2 °C.
As for GCGACGGTCGC ((((...)))), the folding enthalpy in data set [1] was -28.4 kcal/mol. In data set [2], the Tm turned out to be 48.7 °C.
The matching figures for GCGACGTCGAAAGACCGC (((..(((....)))))): -25.4 kcal/mol and 50.6 °C.
The corresponding values for GCGACTAATCGC ((((....)))) are -24.2 kcal/mol and 47.2 °C.
The matching figures for GCGACTAGTCGC ((((....)))): -28.9 kcal/mol and 65.2 °C.
Consider GCGACTATCGC ((((...)))), for which the folding enthalpy in data set [1] was -16.8 kcal/mol. Also, the Tm in data set [2] was 46.6 °C.
Take GCGACTATTCGC ((((....)))): the folding enthalpy in data set [1] is -19.3 kcal/mol. Moreover, the Tm in data set [2] was 47.4 °C.
The matching figures for GCGACTGCGAAAGCACGC (((..(((....)))))): -15.3 kcal/mol and 48.8 °C.
On to GCGACTGGAAACAGCCGC (((.(((....))).))), for which the folding enthalpy in data set [1] was -51.9 kcal/mol. Also, the Tm in data set [2] was determined as 56.2 °C.
For the sequence GCGACTTATCGC ((((....)))), the folding enthalpy in data set [1] is -24.1 kcal/mol. In addition, the Tm in data set [2] worked out at 48.8 °C.
For GCGAGACATCGC ((((....)))), the folding enthalpy in data set [1] is -8 kcal/mol. Also, the Tm in data set [2] came out at 55.1 °C.
Take GCGAGACGAAAGTCACGC (((.(((....))).))): the folding enthalpy in data set [1] is -31.5 kcal/mol. For the same sequence, the Tm in data set [2] was found to be 68.5 °C.
